Consider 4 molecules from ChEMBL document CHEMBL2086372 (ACS Med Chem Lett, 2012).

Assay [1] concerns the target T1, Alpha-2A adrenergic receptor (Homo sapiens) (UniProt P08913).
T1 sequence (whole entry): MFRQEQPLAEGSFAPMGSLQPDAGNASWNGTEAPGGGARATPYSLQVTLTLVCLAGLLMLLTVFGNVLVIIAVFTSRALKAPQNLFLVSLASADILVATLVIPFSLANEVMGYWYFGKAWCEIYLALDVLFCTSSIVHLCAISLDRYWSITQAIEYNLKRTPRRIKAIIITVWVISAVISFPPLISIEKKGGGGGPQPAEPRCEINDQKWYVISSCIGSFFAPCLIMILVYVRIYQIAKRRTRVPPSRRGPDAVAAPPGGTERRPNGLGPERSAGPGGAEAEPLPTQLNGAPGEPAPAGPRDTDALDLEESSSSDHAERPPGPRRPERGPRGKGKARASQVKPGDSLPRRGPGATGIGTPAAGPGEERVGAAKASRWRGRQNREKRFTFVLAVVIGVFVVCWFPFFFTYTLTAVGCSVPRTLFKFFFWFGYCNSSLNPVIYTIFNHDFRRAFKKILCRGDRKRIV
The conditions noted are these: CHO.

Assay [2] deals with T2, 5-hydroxytryptamine receptor 1A (Homo sapiens) (UniProt P08908).
T2 sequence (whole entry): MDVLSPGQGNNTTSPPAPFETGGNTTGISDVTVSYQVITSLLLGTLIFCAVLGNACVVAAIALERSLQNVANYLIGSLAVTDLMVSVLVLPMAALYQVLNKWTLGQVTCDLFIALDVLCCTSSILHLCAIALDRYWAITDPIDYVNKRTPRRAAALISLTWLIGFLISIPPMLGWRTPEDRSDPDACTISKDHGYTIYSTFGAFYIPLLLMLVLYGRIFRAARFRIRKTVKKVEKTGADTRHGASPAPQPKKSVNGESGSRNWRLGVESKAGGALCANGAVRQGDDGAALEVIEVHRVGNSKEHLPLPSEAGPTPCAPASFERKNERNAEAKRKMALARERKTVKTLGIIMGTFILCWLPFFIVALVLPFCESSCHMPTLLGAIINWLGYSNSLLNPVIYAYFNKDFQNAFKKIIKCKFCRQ
To be noted: HeLa.

The target of assay [3] is T3, 5-hydroxytryptamine receptor 1A (Homo sapiens, UniProt P08908).
T3 sequence (P08908 whole entry): T2 sequence (whole entry)
Kind of assay: Displacement of [3H]8-OH-DPAT from human 5HT1A receptor expressed in HeLa cells after 30 mins. It is filed as cell-based. In a few lines:
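pKi is derived from displacement of [3H]-8-OH-DPAT binding at human cloned 5-HT1A receptor. Values are means ± SEMs of 3–6 separate experiments.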
(In general: Loss of bound radioactivity is the signal in a displacement assay; it reports binding, not function.)

Assay [4] relates to Mus musculus. The experiment in a line: Antidepressant activity in CD1 mouse assessed as decrease in immobility time at 0.025 mg/kg, ip administered 15 mins prior to coadministration with yohimbine measured after 15 mins by forced swim test relative to vehicle-treated control. The format is functional, organism-based. The arrangement: dose 0.025 mg/kg. In a few lines: (§1)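 Forced swimming test in mice using 0.025 mg/kg ip test dose. It was combined with the 5-HT1A antagonist WAY 100635 (0.1 mg/kg, sc) or with the α2 antagonist yohimbine (1.250 mg/kg, ip). Each antagonist was also given alone. Immobility time is the read-out, given as means ± SEMs of 7–8 animals.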

Assay [5] concerns Mus musculus. Kind of assay: Antidepressant activity in CD1 mouse assessed as decrease in immobility time at 0.025 mg/kg, ip administered 30 mins prior to coadministration with WAY100635 measured after 15 mins by forced swim test relative to vehicle-treated control. It is filed as functional, organism-based. More on the design: dose 0.025 mg/kg. In a few lines: as §1
Assay [6] concerns the target T4, Alpha-2C adrenergic receptor (Homo sapiens) (UniProt P18825).
T4 sequence (whole entry): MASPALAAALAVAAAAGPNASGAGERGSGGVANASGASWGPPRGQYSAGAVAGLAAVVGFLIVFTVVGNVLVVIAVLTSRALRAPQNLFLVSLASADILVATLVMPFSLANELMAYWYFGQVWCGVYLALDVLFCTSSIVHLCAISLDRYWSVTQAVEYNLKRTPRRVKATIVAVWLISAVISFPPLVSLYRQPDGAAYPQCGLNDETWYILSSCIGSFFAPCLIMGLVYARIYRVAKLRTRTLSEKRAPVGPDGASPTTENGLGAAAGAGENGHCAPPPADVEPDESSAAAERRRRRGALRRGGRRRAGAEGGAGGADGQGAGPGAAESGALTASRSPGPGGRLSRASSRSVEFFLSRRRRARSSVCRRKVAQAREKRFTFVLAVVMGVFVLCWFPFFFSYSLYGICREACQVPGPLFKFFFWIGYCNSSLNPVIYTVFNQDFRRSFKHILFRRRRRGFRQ
Kind of assay: Agonist activity at human alpha2C adrenoceptor expressed in CHO cells assessed as extracellular acidification measured after 4 mins by cytosensor microphysiometric analysis relative to control. It is filed as functional, cell-based. In a few lines:
(§2)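 Binding and functional assays run on CHO cells expressing recombinant human α2-AR subtypes. Functional read-outs are agonist potency (pEC50) with intrinsic activity (ia), or antagonist pKb. Affinity is reported as pKi. Values are means ± SEMs of 3–6 separate experiments.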

In assay [7] the test system is Mus musculus. The experiment in a line: Antidepressant activity in CD1 mouse assessed as decrease in immobility time at 20 mg/kg, ip after 15 mins by forced swim test relative to vehicle-treated control. It is filed as functional, organism-based. More on the design: dose 20 mg/kg. Put shortly: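 Mouse forced swimming test with immobility time as the read-out. Single ip doses were 0.012, 0.025, 0.05, 0.2 or 0.5 mg/kg, with fluoxetine 20 mg/kg ip as reference. Results are compared against vehicle-treated mice and given as means ± SEMs of 8–9 animals.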

Assay [8] deals with T5, Alpha-2B adrenergic receptor (Homo sapiens, UniProt P18089).
T5 sequence (P18089 whole entry): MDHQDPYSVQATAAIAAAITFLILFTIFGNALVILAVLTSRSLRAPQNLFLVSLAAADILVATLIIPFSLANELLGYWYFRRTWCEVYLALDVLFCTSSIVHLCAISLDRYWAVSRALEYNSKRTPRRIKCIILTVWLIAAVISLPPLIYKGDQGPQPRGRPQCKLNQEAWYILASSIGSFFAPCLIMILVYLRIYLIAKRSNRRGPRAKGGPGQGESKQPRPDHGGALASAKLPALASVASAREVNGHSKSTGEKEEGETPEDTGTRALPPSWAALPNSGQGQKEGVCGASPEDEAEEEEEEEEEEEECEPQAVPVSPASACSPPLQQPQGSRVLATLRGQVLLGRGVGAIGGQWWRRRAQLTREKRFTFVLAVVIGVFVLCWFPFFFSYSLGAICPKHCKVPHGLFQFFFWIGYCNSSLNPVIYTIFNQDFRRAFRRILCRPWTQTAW
Kind of assay: Agonist activity at human alpha2B adrenoceptor expressed in CHO cells assessed as extracellular acidification measured after 4 mins by cytosensor microphysiometric analysis.

For assay [9], the system named is Mus musculus. The experiment in a line: Effect on morphine-dependence in CD1 mouse assessed as decrease in naloxone-precipitated rearing at 0.025 mg/kg, ip administered acutely 15 mins prior to naloxone challenge relative to vehicle-treated control. The format is functional, organism-based. The arrangement: dose 0.025 mg/kg. In a few lines: (§3)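 Expression of morphine dependence in mice, tested with a single acute ip dose (racemate 0.05 mg/kg, enantiomers 0.025 mg/kg). Withdrawal was precipitated by naloxone in control and morphine-treated mice. Scored signs were jumping frequency and somatic signs (rearing, forepaw tremors, teeth chatter). Groups were compared with vehicle and with the morphine group.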

Assay [10] relates to Mus musculus. The experiment in a line: Effect on morphine-dependence in CD1 mouse assessed as decrease in naloxone-precipitated jumping at 0.025 mg/kg, ip administered chronically 15 mins prior to each morphine challenge relative to vehicle-treated control. The format is functional, organism-based. More on the design: dose 0.025 mg/kg. In a few lines: (§4)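 Acquisition of morphine dependence in mice, tested with repeated ip dosing (racemate 0.05 mg/kg, enantiomers 0.025 mg/kg). Withdrawal was precipitated by naloxone. Scored signs were jumping frequency and somatic signs (rearing, forepaw tremors, teeth chatter). Groups were compared with vehicle and with the morphine group.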

For assay [11], the system named is Mus musculus. Kind of assay: Effect on morphine-dependence in CD1 mouse assessed as decrease in naloxone-precipitated teeth chatter at 0.025 mg/kg, ip administered chronically 15 mins prior to each morphine challenge relative to vehicle-treated control. It is filed as functional, organism-based. More on the design: dose 0.025 mg/kg. Put shortly:
as §4

The subject of assay [12] is Mus musculus. Kind of assay: Effect on morphine-dependence in CD1 mouse assessed as decrease in naloxone-precipitated teeth chatter at 0.025 mg/kg, ip administered acutely 15 mins prior to naloxone challenge relative to vehicle-treated control. The arrangement: dose 0.025 mg/kg. The format is functional, organism-based. Put shortly:
as §3

Assay [13] concerns Mus musculus. The experiment in a line: Effect on morphine-dependence in CD1 mouse assessed as decrease in naloxone-precipitated jumping at 0.025 mg/kg, ip administered acutely 15 mins prior to naloxone challenge relative to vehicle-treated control. The format is functional, organism-based. The arrangement: dose 0.025 mg/kg. Put shortly:
as §3

The target of assay [14] is T5, Alpha-2B adrenergic receptor. The experiment in a line: Displacement of [3H]RX821002 from human alpha2B adrenoceptor expressed in CHO cells after 30 mins by scintillation counting. The format is cell-based. Put shortly: as §2
The target of assay [15] is T6, Alpha-2C adrenergic receptor (Homo sapiens, UniProt P18825).
T6 sequence (P18825 whole entry): T4 sequence (whole entry)
The experiment in a line: Displacement of [3H]RX821002 from human alpha2C adrenoceptor expressed in CHO cells after 30 mins by scintillation counting. The format is cell-based. In a few lines: as §2

For assay [16], the system named is Mus musculus. The experiment in a line: Effect on morphine-dependence in CD1 mouse assessed as decrease in naloxone-precipitated rearing at 0.025 mg/kg, ip administered chronically 15 mins prior to each morphine challenge relative to vehicle-treated control. It is filed as functional, organism-based. The arrangement: dose 0.025 mg/kg. In a few lines: as §4
Assay [17] concerns Mus musculus. Kind of assay: Effect on morphine-dependence in CD1 mouse assessed as decrease in naloxone-precipitated forepaw tremors at 0.025 mg/kg, ip administered chronically 15 mins prior to each morphine challenge relative to vehicle-treated control. More on the design: dose 0.025 mg/kg. It is filed as functional, organism-based. Put shortly: as §4
The target in assay [18] is T7, Alpha-2A adrenergic receptor (Homo sapiens, UniProt P08913).
T7 sequence (P08913 whole entry): T1 sequence (whole entry)
Kind of assay: Displacement of [3H]RX821002 from human alpha2A adrenoceptor expressed in CHO cells after 30 mins by scintillation counting. It is filed as cell-based. In a few lines: as §2

Assay [19] relates to Mus musculus. The experiment in a line: Effect on morphine-dependence in CD1 mouse assessed as decrease in naloxone-precipitated forepaw tremors at 0.025 mg/kg, ip administered acutely 15 mins prior to naloxone challenge relative to vehicle-treated control. The arrangement: dose 0.025 mg/kg. The format is functional, organism-based. Put shortly: as §3
Assay [20] has as its target T6, Alpha-2C adrenergic receptor. The experiment in a line: Agonist activity at human alpha2C adrenoceptor expressed in CHO cells assessed as extracellular acidification measured after 4 mins by cytosensor microphysiometric analysis. The format is functional, cell-based. Put shortly:
as §2

The target of assay [21] is T8, Alpha-2B adrenergic receptor (Homo sapiens) (UniProt P18089).
T8 sequence (whole entry): T5 sequence (P18089 whole entry)
To be noted: CHO.

Structures are written as SMILES. Calls of active or inactive are those of the source. The rule behind the calls is not given here. Bounds are passed on as bounds.

`C=CCc1ccccc1O[C@@H](C)C1=NCCN1` returned a negative-log Kb (pKb) in [1] of 7.8. For the same molecule, in assay [2], the pD2 is 7.19. In addition, the Ki in [3] is 35.5 nM. Moreover, the outcome in assay [4] and in assay [5] was inactive. Besides, the Intrinsic activity in assay [6] amounted to 0.9.
On to `CNCCC(Oc1ccc(C(F)(F)F)cc1)c1ccccc1` (centres undefined), for which, in [7], the result was Active.
Turning to `C[C@@H](Oc1ccccc1CC1CC1)C1=NCCN1`, the concentration giving a half-maximal response (EC50) was 3980 nM in assay [8] and 316 nM in assay [20]. In addition, the result in assay [9], in assay [10], in assay [11], in [12], in assay [13] and in assay [16] was Active. The result in assay [17] and in assay [19] was Active. For the same molecule, the inhibition constant (Ki) in assay [3] is 39.8 nM; in [14], 339 nM; in assay [15] it was 234 nM; in [18], 44.7 nM. In addition, the outcome in assay [4] and in assay [5] was inactive. Further, the Intrinsic activity in [6] turned out to be 0.75.
With `C=CCc1ccccc1O[C@H](C)C1=NCCN1`, in assay [1], the negative logarithm of the Kb (pKb) was found to be 7.4. In assay [2], the pD2 is less than 5. The molecule also gave an inhibition constant (Ki) in assay [3] of more than 10000 nM. The pEC50 result in [21] was “inactive”. Also, the Intrinsic activity in [6] stood at 0.5.

What is called pKb is −log10 of the Kb, conventionally taken in molar units. By Ki is commonly meant the dissociation constant of the complex between target and ligand, obtained from inhibition or displacement. What is called EC50 is the midpoint of the concentration-response curve.
